The text below walks through data of ChEMBL document CHEMBL2331096, “Montmorillonite K-10 catalyzed green synthesis of 2,6-unsubstituted dihydropyridines as potential inhibitors of PDE4” (Eur J Med Chem, 2013).

Experiment [1] concerns the target T1, 3',5'-cyclic-AMP phosphodiesterase 4B (Homo sapiens, UniProt Q07343). Kind of experiment: Inhibition of recombinant His-tagged PDE4B (unknown origin) expressed in Sf9 cells using cAMP as substrate at 30 uM incubated for 15 mins prior to substrate addition measured after 1 hr by luminescence-based assay. Summed up: (§1)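 His-tagged PDE4B made in baculovirus-infected Sf9 cells (lysed 48 h post-infection) and purified on Ni-NTA with imidazole elution. Enzyme (10 ng) pre-incubated 15 min with compound or DMSO vehicle, then 1 h with cAMP substrate; reaction stopped, detection reagent added for 10 min in dark, luminescence (RLU) read. Percent inhibition calculated from RLU relative to vehicle control.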

For experiment [2], the target named is T1, 3',5'-cyclic-AMP phosphodiesterase 4B. Kind of experiment: Inhibition of recombinant His-tagged PDE4B (unknown origin) expressed in Sf9 cells using cAMP as substrate incubated for 15 mins prior to substrate addition measured after 1 hr by luminescence-based assay. Summed up:
as §1

T1 sequence (Q07343 whole entry): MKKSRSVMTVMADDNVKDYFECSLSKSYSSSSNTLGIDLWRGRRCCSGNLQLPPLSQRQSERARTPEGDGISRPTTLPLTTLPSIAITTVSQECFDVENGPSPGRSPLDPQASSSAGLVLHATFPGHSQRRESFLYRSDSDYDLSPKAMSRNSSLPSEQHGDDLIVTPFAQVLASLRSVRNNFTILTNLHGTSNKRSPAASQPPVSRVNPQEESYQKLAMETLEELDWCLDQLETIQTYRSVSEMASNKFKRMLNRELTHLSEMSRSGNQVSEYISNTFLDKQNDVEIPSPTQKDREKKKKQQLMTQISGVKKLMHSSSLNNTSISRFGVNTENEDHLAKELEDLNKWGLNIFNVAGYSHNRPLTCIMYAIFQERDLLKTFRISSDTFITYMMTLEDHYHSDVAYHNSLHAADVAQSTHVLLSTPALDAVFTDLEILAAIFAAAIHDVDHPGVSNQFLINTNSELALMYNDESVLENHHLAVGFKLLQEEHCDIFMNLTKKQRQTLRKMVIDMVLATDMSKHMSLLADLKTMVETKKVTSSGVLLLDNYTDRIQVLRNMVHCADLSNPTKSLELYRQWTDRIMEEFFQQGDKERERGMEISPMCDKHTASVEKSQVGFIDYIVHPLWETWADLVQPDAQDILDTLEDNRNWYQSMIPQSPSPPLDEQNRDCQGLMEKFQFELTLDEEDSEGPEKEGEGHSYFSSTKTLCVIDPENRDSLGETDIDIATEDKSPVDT

For `CCOC(=O)C1=CN(c2ccccc2OC)C=C(C(=O)OCC)C1c1cccc(Cl)c1`, in experiment [1], the inhibition – broadly, the share of the control response that was lost under treatment – came to 30.4%. Still for that read-out and setting: next, `CCOC(=O)C1=CN(c2ccc(OC)cc2)C=C(C(=O)OCC)C1c1ccc(Br)cc1`: 35.1%. Same read-out and setting: next, `CCOC(=O)C1=CN(c2ccccc2OC)C=C(C(=O)OCC)C1c1ccc(F)c(F)c1`: 46%. Same read-out and setting: with `CCOC(=O)C1=CN(c2ccc(OC)cc2OC)C=C(C(=O)OCC)C1c1ccc(F)c(F)c1` the figure was 69.2%; with `CCOC(=O)C1=CN(c2ccc(OC)cc2)C=C(C(=O)OCC)C1c1ccc(F)c(F)c1`, 78.7%. Turning to `CCOC(=O)C1=CN(c2ccccc2OC)C=C(C(=O)OCC)C1c1ccccc1`, the inhibition in experiment [1] is 29.9%.

In the case of `CCOC(=O)C1=CN(c2ccccc2OC)C=C(C(=O)OCC)C1c1ccc(F)cc1`, the inhibition in experiment [1] was found to be 33.4%. For the molecule `CCOC(=O)C1=CN(c2ccc(OC)cc2)C=C(C(=O)OCC)C1c1ccc(F)cc1`, the inhibition in experiment [1] was determined as 40.2%. The same measure, in the same setting: next, `CCOC(=O)C1=CN(c2ccc(OC)cc2)C=C(C(=O)OCC)C1c1ccccc1`: 39.3%.

As for `CCOC(=O)C1=CN(c2ccccc2OC)C=C(C(=O)OCC)C1c1ccc(Br)cc1`, the IC50 – broadly, the concentration needed to halve the response being measured – in experiment [2] was over 5 µM. Moreover, the figures for the inhibition result in experiment [2] and in experiment [1] were “Dose-dependent effect” and 78.4%, respectively. `CCOC(=O)C1=CN(c2ccccc2OC)C=C(C(=O)OCC)C1c1cccc(Br)c1`: the inhibition in experiment [1] turned out to be 37.3%. Same read-out and setting: with `CCOC(=O)C1=CN(c2cccc(Cl)c2)C=C(C(=O)OCC)C1c1ccc(F)cc1` the figure was 44.2%; with `CCOC(=O)C1=CN(c2ccccc2OC)C=C(C(=O)OCC)C1c1ccc(OC)cc1`, 59.2%; with `CCOC(=O)C1=CN(c2ccc(OC)cc2)C=C(C(=O)OCC)C1c1cccc(Br)c1`, 42%.
